# Experimental data pooled from the literature.
# Lines come from different studies, so protocols differ.
Structure (SMILES),method,medium,time,pH,temperature,notes,solubility
CCCCCCCCCCCCCC(=O)Nc1ccc(CP(=O)(O)O)cc1,,water,,,,,1000 µg/mL
Brc1cccc2c(NCc3ccccc3)nc(NCc3ccccc3)nc12,,aqueous buffer,,pH 6.2,,,0.13 µg/mL
Cc1cc2c(cc1C)[n+](Cc1ccc3ccccc3n1)cn2Cc1ccc2ccccc2n1.[Cl-],,water,,,,,> 500 µg/mL
COc1c(N2CCNC(C)C2)c(F)cc2c(=O)c(C(=O)NCCCN(C)C)cn(C3CC3)c12 (racemic),,water,,,,,72000 µM
c1ccc(CNc2nc(N3CCOc4ccccc43)nc3ccccc23)cc1,,aqueous buffer,,pH 7.4,,,0.48 µg/mL
CCC(F)(F)c1nc2nc(C)cc(Nc3ccc(S(F)(F)(F)(F)F)cc3)n2n1,nephelometry,aqueous buffer,,pH 6.5,,,15 to 30 µM
CC(C)CC(=O)N1CCC[C@H](COc2cccc3c2C(N)=NS(=O)(=O)N3)C1,,aqueous buffer,,pH 7.1,,,240 µM
CCCOc1ccc2cc(-c3nn(C(C)(C)C)c(N)c3C(N)=O)cnc2c1,,PBS,,pH 6.5,25 °C,,12.7 µM
CCc1cc(O)ccc1-c1ccc2c(-c3nc4c([nH]3)CN(C(C)C)[C@H](C(=O)N3CC(N(C)C)C3)C4)n[nH]c2c1,,aqueous buffer,,,,,13 µM
CS(=O)(=O)N1CCN(Cc2cc3nc(-c4cccc5[nH]ncc45)nc(N4CCOCC4)c3s2)CC1,,FaSSIF,,,,,1 µg/mL
Cc1cccc(C(=O)Nc2cccc(NC(=O)c3ccccc3)c2)c1,,aqueous buffer,,,,,< 0.03 µM
Cc1ccc(S(=O)(=O)NCc2ccc(C(=O)NCCN(Cc3ccccc3)C(C)C)cc2)cc1,,aqueous buffer,,pH 6.2,,,0.12 µg/mL
Cn1c(-c2nc3cc(C(=O)N4CCCC(N)C4)ccc3n2C)cc2ccccc21 (stereo not shown),,aqueous buffer,,,,,> 350 µM
Cl.Clc1ccc2c(c1)nc(NCCNCc1ccccc1)n2Cc1ccccc1,shake flask,aqueous buffer,20 h,pH 6.5,25 °C,,25 µM
CN1CCN(C(=O)C2CCN(c3nccc4[nH]c(-c5ccc(F)c(F)c5)nc34)CC2)CC1,shake flask,aqueous buffer,,pH 6.5,,,> 200 µM
COc1cc(F)c(S(=O)(=O)N2CCN(S(=O)(=O)c3cccc(N)c3)CC2)c(F)c1,,aqueous buffer,,,,,< 0.4 µg/mL
COc1ccnc(CNC(=O)c2cn(Cc3ccc(Cn4ccccc4=O)cc3)nc2C(F)(F)F)c1F,,FaSSIF,4 h,pH 6.5,,,20 µg/mL
OCCOc1cccc2c(NCc3ccccc3)nc(N3CCOc4ccccc43)nc12,,aqueous buffer,,pH 5,,,21.5 µg/mL
CCn1cc(CNC(=O)C2=C(C)NC(Nc3nc4ccc(F)c(N)c4o3)=NC2c2ccc(C)cc2Cl)cn1 (stereo not shown),,aqueous buffer,6 h,pH 7.4,,,< 1 µg/mL
Clc1cccc(Nc2nc(NCc3cccc(Br)c3)c3ccccc3n2)c1,,aqueous buffer,,pH 5,,,0.1 µg/mL
O=C(CCCCCCC(=O)Nc1ccccc1)NO,,simulated gastric fluid,48 h,pH 2,25 °C,acidic,160 µg/mL
N=C(N)NCc1ccc(NC(=O)C23CC(C(=O)Nc4ccc(C5=CCN(C(=N)N)CC5)cc4)(C2)C3)cc1,shake flask,aqueous buffer,,pH 7.4,,,770 µg/mL
CCOc1ccc2cc(-c3nn(C(C)C)c(N)c3C(N)=O)ccc2n1,,PBS,,pH 6.5,25 °C,,> 100 µM
CN1CCC(N2CCCN(c3nccc4[nH]c(-c5ccc(F)c(F)c5)nc34)CC2)CC1,shake flask,aqueous buffer,,pH 6.5,,,> 200 µM
O=C(Nc1c2c(cc3c1CCC3)CCC2)NS(=O)(=O)/C=C/c1nccs1,,PBS,24 h,pH 6.8,37 °C,,646 µg/mL
O=C(Nc1ccc(S(=O)(=O)N2CCC(Cl)CC2)cc1)c1ccc([N+](=O)[O-])o1,,aqueous buffer,,pH 6.2,,,9.2 µM
Cc1cc(Nc2ccc(S(F)(F)(F)(F)F)cc2)n2nc(C(F)(F)F)nc2n1,nephelometry,aqueous buffer,,pH 6.5,,,30 to 60 µM
COc1ccc(N2CCN(CCCNC(=O)Cn3c(=O)c4cccn4c4c(C)ccnc43)CC2)cc1,,aqueous buffer,,pH 7.4,,,12.4 µg/mL
Cc1c(N(C)C)c(=O)n(-c2ccccc2)n1C,,PBS,,pH 7.4,,,46300 µg/mL
CN1CCC(N2CCN(c3nccc4[nH]c(-c5ccc(F)c(F)c5)nc34)CC2)CC1,shake flask,aqueous buffer,,pH 6.5,,,> 200 µM
C[C@]12CCCN1CC1=NNC(=O)c3cc(F)cc4[nH]c2c1c34,,ethanol,,,,,49000 µg/mL
CCOc1ccc2cc(-c3nn(C(C)(C)C)c(N)c3C(N)=O)ccc2n1,,PBS,,pH 6.5,25 °C,,83.5 µM
Clc1ccc2c(c1)nc(NCc1ccccn1)n2Cc1ccccc1,shake flask,aqueous buffer,20 h,pH 6.5,25 °C,,15 µM
Cc1cc(F)cc(Nc2nc(NCc3ccccc3)c3ccccc3n2)c1,,aqueous buffer,,pH 7.4,,,< 0.01 µg/mL
CC(C)(C)n1nc(-c2ccc3nc(OC4CCC4)ccc3c2)c(C(N)=O)c1N,,PBS,,pH 6.5,25 °C,,80.6 µM
CCOC(=O)C1=C(C)NC(C)=C(C(=O)OC)C1c1cccc(Cl)c1Cl (stereo not shown),,FaSSIF,24 h,pH 7.4,37 °C,,40 µg/mL
CCCn1nc(C(=O)N2CCCCC2)c2c1CCC(NCCN1CCCCC1)C2 (stereo not shown),,PBS,16 h,pH 7.4,,,1740 µM
Cc1cc(Nc2ccc(Cl)cc2)n2nc(C(C)C)nc2n1,nephelometry,aqueous buffer,,pH 6.5,,,83 to 170 µM
COC(=O)c1ccc2c(c1)nc(C1CCNCC1)n2Cc1ccccc1,shake flask,aqueous buffer,20 h,pH 6.5,25 °C,,200 µM
COc1cccc(OC)c1-c1nc(C(=O)N[C@@H](CC(C)C)C(=O)O)cn1-c1ccnc2cc(Cl)ccc12,,aqueous buffer,,pH 7.4,,,> 52 µg/mL
COc1cc(C(=O)O)cc(OC)c1O,,water,72 h,,25 °C,,7400 µM
CC(C)C[C@H](NC(=O)[C@H](Cc1ccccc1)NC(=O)c1cnccn1)B(O)O,nephelometry,aqueous buffer,,pH 6.8,,,50 µM
FC(F)(F)c1ccc2c(c1)nc(N1CCNCC1)n2Cc1ccccc1,shake flask,aqueous buffer,20 h,pH 6.5,25 °C,,200 µM
[Br-].c1ccc(-c2n(Cc3ccc4ccccc4c3)cc[n+]2Cc2ccc3ccccc3c2)cc1,,water,,,,,< 500 µg/mL
COc1cccc(OC)c1-c1nc(C(=O)N[C@@H](CC(C)C)C(=O)O)cn1-c1cccc2ccccc12,,aqueous buffer,,pH 5,,,103 µg/mL
Cc1cc(Nc2cccc(Cl)c2)n2nc(C(C)(F)F)nc2n1,nephelometry,aqueous buffer,,pH 6.5,,,77 to 150 µM
COc1cccc2c(NCc3ccccc3)nc(N3CCNc4ccccc43)nc12,,aqueous buffer,,pH 6.2,,,10.2 µg/mL
COc1cc(OC)cc(N(CCNC(C)C)c2ccc3ncc(-c4cnn(C)c4)nc3c2)c1,,aqueous buffer,,pH 3.96,,,23200 µg/mL
c1ccc(CNc2nc(N3CCNc4ccccc43)nc3ccccc23)cc1,,aqueous buffer,,pH 5,,,> 36 µg/mL
CC(=O)Oc1ccccc1C(=O)O,,PBS,,pH 7.4,,,12600 µg/mL
CCCCCCN1CCCC1=O,,PBS,48 h,pH 7.4,25 °C,,79000 µM
CC(=O)N[C@@H](CC(N)=O)C(=O)N[C@@H](CC(N)=O)C(=O)N[C@@H](CC(C)C)C(=O)N[C@H]1CSSC[C@@H](C(=O)N[C@H](C(N)=O)[C@@H](C)O)NC(=O)[C@H](CCCNC(=N)N)NC(=O)[C@H](Cc2c[nH]cn2)NC(=O)[C@H](C)NC(=O)CNC(=O)[C@H](Cc2c[nH]c3ccccc23)NC(=O)[C@H](CC(=O)O)NC(=O)[C@H](CCC(N)=O)NC(=O)[C@H](Cc2c[nH]c3ccccc23)NC(=O)[C@H](C(C)C)NC1=O,,PBS,,pH 7.4,,,3920 µg/mL
O=C(Nc1ccc(F)cc1C(=O)O)c1ccc(-c2ccccc2)cc1,shake flask,aqueous buffer,24 h,pH 6.5,25 °C,,10 µM
NC1CCN(c2nccc3[nH]c(-c4cccc(OC(F)(F)F)c4)nc23)CC1,shake flask,aqueous buffer,,pH 6.5,,,> 200 µM
COc1cccc2c(NCc3ccccc3)nc(NCc3ccccc3)nc12,,aqueous buffer,,pH 5,,,3.2 µg/mL
